# Active and inactive are the calls of the source.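 How the source made its calls, unless noted: active means Her2 level under about 52% in both replicate screens, with viability over 70% of control (limit read from the data); inconclusive means Her2 under the limit in one screen only, or viability under 70%; inactive means Her2 level above the set limit.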
# Experiments:
# [1] = reducers of endogenous Her2 protein level, primary screen, SKBR3 breast tumor cells, AlphaScreen, ATP viability (AID 461); details: 18-24 h, measured here: SKBR3 viability, ATP luminescence, at 10 µM;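 on Her2 level: lower value means less Her2 protein in the cells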;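 on viability: percent of carrier control wells set as 100% viability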
# [2] = molecular target: Receptor tyrosine-protein kinase erbB-2 (Homo sapiens) (UniProt P04626); test: as above; details: 18-24 h, at 10 µM, stronger effect = lower value
# Sequence of Receptor tyrosine-protein kinase erbB-2 (Homo sapiens) (P04626 whole entry, looked up): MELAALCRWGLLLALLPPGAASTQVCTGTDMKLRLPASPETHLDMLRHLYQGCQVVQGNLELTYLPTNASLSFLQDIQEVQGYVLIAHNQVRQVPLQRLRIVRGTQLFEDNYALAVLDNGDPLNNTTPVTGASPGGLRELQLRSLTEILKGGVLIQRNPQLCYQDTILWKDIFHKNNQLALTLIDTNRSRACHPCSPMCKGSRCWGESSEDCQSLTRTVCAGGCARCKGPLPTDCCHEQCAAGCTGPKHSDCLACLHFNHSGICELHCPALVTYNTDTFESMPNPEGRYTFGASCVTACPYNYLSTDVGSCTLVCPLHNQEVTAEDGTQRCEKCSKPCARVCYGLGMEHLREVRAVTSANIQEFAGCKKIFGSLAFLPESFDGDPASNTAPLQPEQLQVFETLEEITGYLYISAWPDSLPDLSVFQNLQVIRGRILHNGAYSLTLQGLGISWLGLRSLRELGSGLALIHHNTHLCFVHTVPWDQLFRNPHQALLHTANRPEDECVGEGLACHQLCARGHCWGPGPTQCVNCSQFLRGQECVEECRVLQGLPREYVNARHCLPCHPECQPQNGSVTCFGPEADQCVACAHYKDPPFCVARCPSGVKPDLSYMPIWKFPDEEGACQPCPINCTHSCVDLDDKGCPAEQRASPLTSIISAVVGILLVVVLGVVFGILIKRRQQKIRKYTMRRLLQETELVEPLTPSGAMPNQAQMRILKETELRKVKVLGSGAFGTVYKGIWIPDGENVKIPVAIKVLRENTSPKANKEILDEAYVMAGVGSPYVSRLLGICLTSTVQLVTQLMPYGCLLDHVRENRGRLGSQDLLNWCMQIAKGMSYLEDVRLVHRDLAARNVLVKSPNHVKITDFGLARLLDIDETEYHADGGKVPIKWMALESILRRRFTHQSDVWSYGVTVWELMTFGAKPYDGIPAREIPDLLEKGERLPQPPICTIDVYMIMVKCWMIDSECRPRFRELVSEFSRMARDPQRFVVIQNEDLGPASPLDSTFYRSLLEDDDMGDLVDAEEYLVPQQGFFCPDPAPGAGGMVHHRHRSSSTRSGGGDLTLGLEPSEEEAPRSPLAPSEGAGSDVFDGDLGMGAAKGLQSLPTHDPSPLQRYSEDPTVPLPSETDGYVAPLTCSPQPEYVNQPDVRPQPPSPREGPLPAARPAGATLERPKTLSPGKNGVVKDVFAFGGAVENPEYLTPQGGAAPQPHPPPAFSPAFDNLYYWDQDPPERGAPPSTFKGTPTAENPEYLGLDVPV
# [3] = SK-BR-3 cell growth inhibitors, pilot screen, 24 h, human (AID 572;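 active means viability at or below 10% of carrier control in both of two separate runs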;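 further: compound exposure lasted between 18 and 24 h rather than exactly 24 h; 100% = carrier-treated control wells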); details: SK-BR-3 viability, CellTiter-Glo luminescence, at 10 µM, stronger effect = lower value
# [4] = HUVEC growth inhibition – cell-based, human, primary screen (AID 575;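 active means viability at or below 30% in both replicate assays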;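 further: 100% = median of untreated cell wells with 0.1% DMSO on each plate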); details: HUVEC proliferation, CellTiter-Glo luminescence, 72 h; at 10 µM; stronger effect = lower value
# Procedure, shortened: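 Test system: HUVEC primary cells. Quantity: 1250 endothelial cells in each well. Dosing: single-point 10 µM, DMSO 0.1% final. Incubation: 72 h treatment at 37 °C. Measured by: CTG luminescence. Control set: DMSO cell controls and MePR drug controls. Plate: collagen-coated 384-well format.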
# [5] = growth inhibitors of H69AR lung tumor, primary screen, human, duplicate replicates (AID 580;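 active means viability at or under a set limit in both replicates, limit being median viability minus 3 SD, cut at about 48% in these data, passing the limit was not always enough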;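 further: 100% = mean luminescence of untreated wells and 0% = no signal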); details: H69AR lung tumor cells viability, ATP luminescence, 72 h; at 10 µM; stronger effect = lower value
# [6] = reversal of MRP1-mediated doxorubicin resistance, pilot screen, H69AR cells, doxorubicin co-treatment (AID 601;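 active means viability loss from added drug above about 55%, and viability with drug at most 40%, in both replicates, limit read from the data, passing the limit was not always enough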); details: CellTiter-Glo, 72 h, at 10 µM; for differential viability (reversal): stronger effect = higher value
# [7] = 384-well plate pilot, post-Golgi transport modulator project, inhibition of yeast transport mutant growth (AID 636; in the data active means inhibition above about 31%); details: absorbance 615 nm, about 18 h, stronger effect = higher value
# [8] = growth suppression of yeast trafficking mutant, preliminary HTS, modulators of trafficking downstream of Golgi apparatus project, 1536-format plate, OD 615 nm (AID 637; in the data active means inhibition above about 30%); details: yeast transport mutant growth, absorbance 615 nm, 18 h; stronger effect = higher value
# [9] = H69AR cells + 2 uM doxorubicin, measured here: viability with 2 uM doxorubicin, stronger effect = lower value
# [10] = H69AR cells, compound alone cytotoxicity
SMILES,viability [1] [%],Her2 level [2],viability [3],viability [4],viability [5],differential viability (reversal) ([6]; H69AR cells + 2 uM doxorubicin),"viability [6, 9] [%]","viability [6, 10] [%]",inhibition [7],inhibition [8]
Cc1ccc(-c2cc(C(=O)NCCN3CCOCC3)no2)cc1,86.5,120% (inactive),86.5% (inactive),95.3% (inactive),99.8% (inactive),12.7% (inactive),87,99.8,3.07% (inactive),-6.83% (inactive)
Cc1ccc(Cn2nnc3c(=O)n(CC(=O)NCC4CCCO4)cnc32)cc1 (stereo not given),97,88.5% (inactive),97% (inactive),105% (inactive),104% (inactive),13.4% (inactive),90.4,104,-6.05% (inactive),-0.79% (inactive)
Fc1cccc2sc(N3CCOCC3)nc12,93.5,80.5% (inactive),93.5% (inactive),83.9% (inactive),96.8% (inactive),15.4% (inactive),81.4,96.8,-4.87% (inactive),5.17% (inactive)
CCOc1ccccc1N1CCN(c2nc(N)c(C#N)c(CC#N)c2C#N)CC1,108,74.5% (inactive),108% (inactive),70.7% (inactive),61.7% (inactive),-22.8% (inactive),84.5,61.7,-4.34% (inactive),5.64% (inactive)
CCn1c(=O)cc(SCC(=O)NCCN2CCN(Cc3ccccc3)CC2)c2ccccc21,89,89.5% (inactive),89% (inactive),80.5% (inactive),84.4% (inactive),7.1% (inactive),77.3,84.4,-4.47% (inactive),-3.09% (inactive)
O=C(O)c1ccc(COc2c(F)c(F)cc(F)c2F)cc1,114,93.5% (inactive),114% (inactive),101% (inactive),103% (inactive),0.99% (inactive),102,103,-5.73% (inactive),-0.79% (inactive)
CCOC(=O)/C(C#N)=C1\Nc2ccccc2N=C1N(CC(C)C)CC(C)C,80,104% (inactive),80% (inactive),86.2% (inactive),84.2% (inactive),-5.4% (inactive),89.6,84.2,-4.13% (inactive),-2.79% (inactive)
O=C(NCCCn1ccnc1)c1csc2ccccc12,84.5,89.5% (inactive),84.5% (inactive),95.4% (inactive),97.5% (inactive),11.9% (inactive),85.6,97.5,-3.03% (inactive),3.67% (inactive)
CC(=O)N1CCc2cc(S(=O)(=O)NC(C(=O)NCc3ccccc3)C(C)C)ccc21 (stereo not given),97,95.5% (inactive),97% (inactive),94.6% (inactive),102% (inactive),12.1% (inactive),90.1,102,-2.5% (inactive),-10% (inactive)
C[C@@H]1C[C@H](O)c2cc(Cl)ccc2N1,104,88.5% (inactive),104% (inactive),86.1% (inactive),87.1% (inactive),7.69% (inactive),79.4,87.1,-5.84% (inactive),-3.33% (inactive)
Cc1ccc(CNC(=O)C2CCCN(S(=O)(=O)c3cccnc3)C2)cc1 (stereo not given),92.5,109% (inactive),92.5% (inactive),104% (inactive),99.6% (inactive),10.6% (inactive),89,99.6,-0.26% (inactive),-4.18% (inactive)
CCOC(=O)C1CCN(C(=O)COc2ccc(Cl)cc2Cl)CC1,109,98% (inactive),109% (inactive),101% (inactive),96.2% (inactive),10.2% (inactive),86.1,96.2,-3.64% (inactive),-6.35% (inactive)
CCOC(=O)c1cn(CC)c2cc(N3CCOCC3)c(F)cc2c1=O,104,106% (inactive),104% (inactive),94.6% (inactive),90.8% (inactive),-10.3% (inactive),101,90.8,2.16% (inactive),-0.63% (inactive)
O=c1[nH]c(CN2CCN(Cc3ccccc3)CC2)nc2sc3c(c12)CCC3,96,87.5% (inactive),96% (inactive),98.9% (inactive),87.9% (inactive),0.67% (inactive),87.3,87.9,-4.86% (inactive),2.06% (inactive)

# — PubChem BioAssay
